From ChEMBL document CHEMBL3045034, “Diterpenes from Salvia broussonetii transformed roots and their insecticidal activity” (J Agric Food Chem, 2005)
Values after ≈ are worked out from the molar mass of the structure shown. Active and inactive are the calls of the source. The calls are words filed in the database; no cut-off is given here.

Experiments:
Spodoptera littoralis [1] = assay: Effect on weight gain in L6 larvae Spodoptera littoralis assessed as biomass compound injected orally relative to control; format: functional
[2] = Cytotoxicity in mammalian Cricetulus griseus CHO (Chinese hamster ovary) cells measured after 48 hr by MTT assay; conditions: read-out: LD50
[3] = system: Leptinotarsa decemlineata; assay: Mortality in adult Leptinotarsa decemlineata in host plant measured after 72 hr; format: functional; parameters: concentration or dose not given beside the values
In short: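 Test compounds in DMSO (10 µg/insect) were injected into the hemolymph of 20 adult beetles. Mortality was recorded for up to 3 days (72 h), analysed with contingency tables and corrected by Abbott's method.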

[4] = system: Leptinotarsa decemlineata; assay: Antifeedant activity against adult Leptinotarsa decemlineata in host plant assessed as feeding inhibition; format: functional, organism-based
In short: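 Choice feeding assay with adult beetles. Percent feeding inhibition was calculated. Compounds giving over 50% inhibition went on to a dose-response test, and EC50 (dose for 50% feeding reduction, µg/cm2) was derived by linear regression of % inhibition on log dose.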

Spodoptera littoralis [5] = assay: Antifeedant activity against L6 larvae Spodoptera littoralis compound injected orally relative to control; format: functional, organism-based
Spodoptera littoralis [6] = assay: Effect on ingestion in L6 larvae Spodoptera littoralis assessed as consumption compound injected orally relative to control; format: functional

SMILES	Activity (Spodoptera littoralis [1]) [%]	CC50 at 48 h [2] [µg/mL]	mortality [3] [%]	EC50 [4] [microg/cm2]	Activity (Spodoptera littoralis [5])	Activity (Spodoptera littoralis [6]) [%]
COc1c(C(C)C)cc2c(c1O)[C@@]1(C)CCCC(C)(C)[C@@H]1CC2	102	> 100	14	10.2	inactive	91
CC(C)c1cc2c(c(O)c1O)[C@@]1(C)CCCC(C)(C)[C@@H]1[C@@H](O)C2=O [6-ALPHA-HYDROXYDEMETHYL-CRYPTOJAPONOL]	–	> 100	–	–	inactive	–
CC(C)c1cc2c(c(O)c1O)C[C@@]13CCCC(C)(C)[C@@H]1C[C@@H]2O3 [BRUSSONOL]	–	50.6 (≈ 160 µM)	7	> 100	–	–
CC(C)c1cc2c(c(O)c1O)[C@@]1(C)CCCC(C)(C)[C@@H]1CC2=O [DEMETHYLCRYPTOJAPONOL]	105	36 (≈ 114 µM)	43	> 100	inactive	103
COc1c(O)c2c(c(O)c1C(C)C)C(=O)C[C@H]1C(C)(C)CCC[C@]21C [INUROYLEANOL]	106	–	0	> 100	inactive	119
CC(C)c1cc2c(c(O)c1O)[C@@]1(C)CCCC(C)(C)C1=C(O)C2=O [14-DEOXYCOLEON U]	99	> 100	29	1.8	inactive	107
